Screening results deposited in PubChem by The Scripps Research Institute Molecular Screening Center.
Hits are enriched below; roughly 4.5% of the tested compounds scored in any of these assays.
OX1R antag-1: antagonists of human orexin 1 receptor (OX1R) | O43613 | inhibition, % at 6.6 µM | AID 485270 | 330,000 tested, 1.8% active | OX1R-expressing cells, FRET antagonist read-out; in the data active = inhibition mostly above about 38%, no sharp cut-off; inactive = mostly below about 40%
CHO parental Ca: signal in parental CHO cells, OX1R antagonist counter-screen; parental CHO-K1, ATP-induced calcium, Fluo-8 fluorescence; inhibition, % at 5.6 µM; 330,000 tested, 0.63% active;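 active = inhibition above that plate's mean sample inhibition plus 3 SD, cut at about 26% in these data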
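Material – parental CHO cells · Reagent – ATP stimulus · Compound – single nominal dose of 5.6 µM per compound · Detection – Fluo-8 fluorescence · Read-out basis – percent inhibition of calcium signal · Controls – ATP-challenged DMSO wells low, unchallenged DMSO wells high · Repeats – no replicates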
TAAR1 agonist: human TAAR1 agonism | AID 624467 | 360,000 tested, 0.99% active | CHO RD-HGA16 TAAR1, Fluo-8 calcium fluorescence; vehicle wells 0%, saturating PEA agonist 100% | activation, % at 3 µM;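 active = activation above the mean activation of all test compounds in the run plus 3 SD, cut at about 38% in these data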
Target sequence (Q96RJ0 whole entry, looked up): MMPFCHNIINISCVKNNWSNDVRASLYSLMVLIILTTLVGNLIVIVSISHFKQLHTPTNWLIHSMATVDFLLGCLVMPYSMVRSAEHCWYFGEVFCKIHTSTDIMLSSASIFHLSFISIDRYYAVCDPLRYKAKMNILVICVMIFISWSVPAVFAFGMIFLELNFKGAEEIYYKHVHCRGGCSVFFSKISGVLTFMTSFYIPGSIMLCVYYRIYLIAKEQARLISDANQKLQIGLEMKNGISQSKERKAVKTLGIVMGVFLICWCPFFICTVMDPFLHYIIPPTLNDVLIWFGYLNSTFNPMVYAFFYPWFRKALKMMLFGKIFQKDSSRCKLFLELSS
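System: CHO-derived RD-HGA16 cells with stable Gα16 and human TAAR1. Times: 17-24 h plating, Fluo-8 75 min 37 °C, 30 min RT. Measured by: calcium-sensitive Fluo-8 signal, excitation 470-495, emission 515-575 nm. Read-out basis: % activation relative to PEA EC100 response. Control set: DMSO and PEA EC100. Repeats: no replicates (n 1).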
TAAR1 antagonist: antagonists of human TAAR1. inhibition, % at 3 µM. 360,000 tested, 1.5% active. Q96RJ0. CHO RD-HGA16 TAAR1, Fluo-8 calcium fluorescence, antagonist;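 active = inhibition above a per-plate cutoff, the mean inhibition of test compounds on that plate plus 3 SD, cut at about 49% in these data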
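System: CHO RD-HGA16 cells bearing hTAAR1. Reagent: EC80 β-phenethylamine stimulus. Schedule: seeding 17-24 h prior, 75-min 37 °C, 30-min RT dye loading. Signal: Fluo-8 intracellular calcium dye fluorescence, real-time kinetic reads. Read-out: % inhibition from peak post-agonist over basal fluorescence ratio. Benchmarks: vehicle wells and EC80 agonist wells. Replicates: n of 1.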
OX1R antag-2: human HCRTR1 antagonism; O43613; CHO/OX1R cells, Fluo-8 calcium fluorescence, orexin A; inhibition, % at 5 µM; 330,000 tested, 0.43% active;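 active = inhibition above its plate's threshold, mean inhibition of all tested compounds on the plate plus 3 SD, cut at about 37% in these data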
GPR7 antag: antagonists of human GPR7 (neuropeptides B/W receptor 1) | P48145 | GPR7-expressing cells, fluorescence antagonist assay | inhibition, % at 4.4 µM | 290,000 tested, 1.1% active | AID 1861; in the data active = inhibition above about 16%, passing the limit was not always enough;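 note: cells stimulated with the agonist NPW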
Target sequence (P48145 whole entry, looked up): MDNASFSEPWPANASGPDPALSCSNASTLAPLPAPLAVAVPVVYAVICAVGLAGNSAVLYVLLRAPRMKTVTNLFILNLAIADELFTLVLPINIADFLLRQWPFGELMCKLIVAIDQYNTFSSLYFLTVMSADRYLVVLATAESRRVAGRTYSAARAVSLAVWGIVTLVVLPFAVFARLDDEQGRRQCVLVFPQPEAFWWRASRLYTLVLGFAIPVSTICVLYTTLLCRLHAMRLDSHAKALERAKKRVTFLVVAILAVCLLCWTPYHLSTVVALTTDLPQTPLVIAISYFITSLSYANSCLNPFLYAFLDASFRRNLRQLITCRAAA
Each line names hits and unclear results; the compound was inactive in the other large screens.

Cc1ccc(N(CC(=O)Nc2cccc(Cl)c2C)S(C)(=O)=O)cc1	none
Cc1c(C(=O)NCc2ccc3c(c2)OCCO3)sc(=O)n1Cc1ccc(C(=O)N(C)C)cc1	none (no result: OX1R antag-1, CHO parental Ca, OX1R antag-2, GPR7 antag)
COCC(=O)O[C@]1(CCN(C)CCCc2nc3ccccc3[nH]2)CCc2cc(F)ccc2[C@@H]1C(C)C	TAAR1 agonist 41 (no result: GPR7 antag)
O=C(COC(=O)c1ccc(Cl)c(S(=O)(=O)N2CCCCCC2)c1)Nc1ccccc1	TAAR1 antagonist 53.3
O=C(Nc1ccnn1C1CCN(Cc2ccc(CO)o2)CC1)c1cccc(F)c1	none (no result: OX1R antag-1, CHO parental Ca, OX1R antag-2, GPR7 antag)
CC(OC(=O)c1ccccc1Br)C(=O)Nc1nc(-c2cccc([N+](=O)[O-])c2)cs1 (stereo unspecified)	none
COc1ccc(-c2csc(NC(=O)c3ccc(S(C)(=O)=O)cc3)n2)cc1	TAAR1 antagonist 53
O=[N+]([O-])c1cc(/C=N/NC(=S)Nc2ccccc2Cl)ccc1Cl	GPR7 antag 30
NC(Cc1ccc(F)cc1)c1csc(Nc2ccc(C(=O)c3ccccc3)cc2)n1 (stereo unspecified)	TAAR1 agonist 52, TAAR1 antagonist 53 (no result: OX1R antag-1, CHO parental Ca, OX1R antag-2, GPR7 antag)
CCOC(=O)c1cc2c(=O)n3ccccc3nc2n(Cc2ccco2)c1=NC(=O)c1cccnc1	OX1R antag-1 52
COc1ccccc1/C=N/NC(=O)c1ccc(NC(=O)c2ccccc2Br)cc1	TAAR1 antagonist 50.7
CCCCN(Cc1ccco1)C(=O)C1CCCN(c2ncnc3c2nc2n3CCCCC2)C1 (stereo unspecified)	OX1R antag-1 40
COc1ccc(CC(=O)N2CCc3ccccc32)cc1	none
CCCOC(=O)c1ccc(NC(=O)c2ccccc2OC)cc1	OX1R antag-1 76.4
Nc1cc2c3c(cccc3c1)C(=O)N(CCN1CCCC1)C2=O	OX1R antag-1 43
O=C1NC(=O)C(=Cc2ccccc2[N+](=O)[O-])S1	none (no result: OX1R antag-1, CHO parental Ca, OX1R antag-2, GPR7 antag)
Cc1nc(-c2cccc(NC(=O)c3cccc(S(=O)(=O)N4CCCC4)c3)c2)cs1	TAAR1 antagonist 53 (no result: GPR7 antag)
CCN(CC)C(=O)[C@H]1CC(CC(=O)NC(C)(C)C)C(=O)N2CCc3c([nH]c4ccccc34)[C@]12C (stereo partly specified)	none (no result: GPR7 antag)
CSCCC(C(=O)NC1CCCC1)n1c(-c2ccccn2)nc2ccccc21 (stereo unspecified)	none (no result: OX1R antag-1, CHO parental Ca, OX1R antag-2, GPR7 antag)
CCOC(=O)Cc1csc(-n2sc3ccccc3c2=O)n1	CHO parental Ca 32
CCCCCC(=O)Nc1ccc(S(=O)(=O)NC2=NCCCCC2)cc1	none (no result: GPR7 antag)
COCCn1c(SCC(=O)Nc2ccc3c(c2)OCCO3)nnc1-c1c[nH]c2ccccc12	OX1R antag-1 49.7
CCN(CCNCC(O)COCc1ccc(Cl)cc1)c1cccc(C)c1 (stereo unspecified)	TAAR1 agonist 40
OC(COc1ccccc1Cl)CN1CCN(CC(O)COc2ccccc2Cl)CC1 (stereo unspecified)	TAAR1 antagonist 50
CCc1cccc(C)c1NC(=O)Cn1c(NCCO)nc2ccccc21	none
CC(/C=N/Nc1nc2ccccc2[nH]1)=C\c1ccccc1	TAAR1 agonist 40
Cc1cc(N2CCN(C)CC2)nc2ccc(NC(=O)CCC(=O)NCCc3ccc(Cl)cc3)cc12	none (no result: OX1R antag-1, CHO parental Ca, OX1R antag-2)
CCOC(=O)c1nc(C)n(-c2ccc(Cl)cc2)n1	none
OCc1ccc2c(c1)c(-c1ccc3c(c1)OCCO3)c(-c1ccccc1)n2-c1ccccc1	TAAR1 antagonist 62 (no result: GPR7 antag)
COc1ccc(OC)c(N/C(C)=C/C(=O)c2ccncc2)c1	none
COc1ccccc1N(CC(=O)N/N=C/c1c(O)ccc2ccccc12)S(C)(=O)=O	OX1R antag-1 68.8
O=C(Cn1cnc([N+](=O)[O-])n1)NCc1ccccc1	OX1R antag-1 72
COCCNC(=O)C(c1ccc(F)cc1)N(Cc1ccccc1)C(=O)CCC(=O)Nc1ccccn1 (stereo unspecified)	OX1R antag-1 70
C[C@@H]1CN([C@@H](C)CO)C(=O)CCCn2cc(nn2)CO[C@H]1CN(C)C(=O)Nc1cccc(C(F)(F)F)c1	none (no result: OX1R antag-1, CHO parental Ca, OX1R antag-2, GPR7 antag)
COC(=O)C1=C(O)/C(=C\c2cc(C)n(-c3ccc(F)cc3)c2C)N=C1C	none
COCCCNC1=C(C#N)C(=O)NC2(CCCC2)S1	none (no result: OX1R antag-1, CHO parental Ca, OX1R antag-2, GPR7 antag)
Cc1cccc(NC(=O)CCc2nnc3ccc(NCc4ccco4)nn23)n1	none
CCN1CCN(c2ccc(S(=O)(=O)N3CCCCC3)cc2NC(=O)c2cccc(OC(F)F)c2)CC1	none (no result: GPR7 antag)
Cc1nc(N2CCN(c3ccccn3)CC2)c2c(C)c(C(=O)Nc3ccccc3F)sc2n1	none
FC(F)Sc1ccc(NC(=S)NC2CCCCC2)cc1	OX1R antag-1 42
CSc1ccc(-c2cc(=O)c3ccccc3o2)cc1	OX1R antag-1 68
COc1ccccc1-c1cc(NC=O)c2ncc(-c3cccc(C(C)=O)c3)n2c1	TAAR1 antagonist 50 (no result: OX1R antag-1, CHO parental Ca, OX1R antag-2, GPR7 antag)
CC(=O)N1CCN(c2ccc(NCc3ccc(-c4ccc(Br)cc4)o3)cc2)CC1	TAAR1 antagonist 58 (no result: GPR7 antag)
COc1ccccc1C(=O)Nc1nnc(-c2ccc3c(c2)CCCC3)o1	OX1R antag-1 68
CC1=NNC(=O)/C1=C\c1cn(-c2ccccc2)nc1-c1ccccc1	CHO parental Ca 92.5, TAAR1 antagonist 60.8, OX1R antag-2 96.4, GPR7 antag 55.4
CCOc1ccc(-c2csc3nc[nH]c(=O)c23)cc1	none
COC(=O)[C@H](CC(C)C)NC(=O)CC[C@H]1O[C@@H](n2ccc(=O)[nH]c2=O)[C@H](O)[C@@H]1O	none (no result: OX1R antag-1, CHO parental Ca, OX1R antag-2, GPR7 antag)
COC(=O)c1cc2c(c3c4cc(OC)ccc4n(S(=O)(=O)c4cccc(C)c4)c13)C(=O)N(C)C2	none (no result: OX1R antag-1, CHO parental Ca, OX1R antag-2, GPR7 antag)
CCOC(=O)c1nnn(-c2nonc2N)c1CN1CCc2ccccc2C1	TAAR1 agonist 40
O=C1CCCN1CCC(=O)N1CCCC(N2CCN(c3ccccc3F)CC2)C1 (stereo unspecified)	none
COc1ccc(C)cc1NC(=O)C(=O)NNC(=O)COc1ccc(Cl)cc1	CHO parental Ca 35.5
CC(=O)OCC(=O)N1CCN(C(=O)C(=O)c2cccc(C(F)(F)F)c2)CC1	none (no result: OX1R antag-1, CHO parental Ca, OX1R antag-2, GPR7 antag)
CC(C)NS(=O)(=O)c1ccc(CCC(=O)Nc2cc(Cl)ccc2Oc2ccccc2)cc1	CHO parental Ca 44 (no result: TAAR1 agonist, TAAR1 antagonist)
COc1cc(CCC(=O)OCC(=O)Nc2cc(S(=O)(=O)N3CCOCC3)ccc2Cl)cc(OC)c1OC	none (no result: OX1R antag-1, CHO parental Ca, OX1R antag-2, GPR7 antag)
O=C(CNC(=O)c1sc2ccccc2c1Cl)NCc1ccc(F)cc1	none (no result: GPR7 antag)
Cc1ccccc1CN1[C@@H](CC2CCCCC2)COCCS1(=O)=O	OX1R antag-1 68
